Test results from article PMC8861878 (The Journal of pharmacy and pharmacology, 2020).

How the values were obtained:
[1] = target: T1, UGT2B4 (Homo sapiens, UniProt P06133); test: Glucuronidation of isobavachin by recombinant UGT2B4, enzyme kinetics; assay type: in vitro ADME; conditions: formation of G1; Michaelis–Menten model
T1 sequence (P06133 24-528): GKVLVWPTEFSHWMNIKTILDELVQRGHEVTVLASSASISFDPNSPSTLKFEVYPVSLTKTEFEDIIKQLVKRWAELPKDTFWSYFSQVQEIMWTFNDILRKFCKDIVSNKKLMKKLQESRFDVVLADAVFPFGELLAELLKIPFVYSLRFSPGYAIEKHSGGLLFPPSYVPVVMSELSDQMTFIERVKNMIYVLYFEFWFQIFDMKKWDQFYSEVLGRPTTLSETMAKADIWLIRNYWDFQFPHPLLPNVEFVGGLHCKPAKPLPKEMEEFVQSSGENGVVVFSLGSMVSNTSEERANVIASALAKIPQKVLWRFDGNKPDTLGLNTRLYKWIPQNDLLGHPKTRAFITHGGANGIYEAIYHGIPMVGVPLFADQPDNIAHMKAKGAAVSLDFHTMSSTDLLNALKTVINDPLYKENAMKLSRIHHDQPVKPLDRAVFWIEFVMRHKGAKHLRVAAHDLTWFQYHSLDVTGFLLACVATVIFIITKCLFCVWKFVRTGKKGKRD

[2] = target: CYP2C19 (Homo sapiens, UniProt P33261); test: Inhibition of CYP2C19; assay type: in vitro ADME
[3] = target: T2, UGT1A6 (Homo sapiens, UniProt P19224); test: Glucuronidation of isobavachin by recombinant UGT1A6, enzyme kinetics; assay type: in vitro ADME; conditions: substrate inhibition constant, substrate inhibition model
T2 sequence (P19224 27-532): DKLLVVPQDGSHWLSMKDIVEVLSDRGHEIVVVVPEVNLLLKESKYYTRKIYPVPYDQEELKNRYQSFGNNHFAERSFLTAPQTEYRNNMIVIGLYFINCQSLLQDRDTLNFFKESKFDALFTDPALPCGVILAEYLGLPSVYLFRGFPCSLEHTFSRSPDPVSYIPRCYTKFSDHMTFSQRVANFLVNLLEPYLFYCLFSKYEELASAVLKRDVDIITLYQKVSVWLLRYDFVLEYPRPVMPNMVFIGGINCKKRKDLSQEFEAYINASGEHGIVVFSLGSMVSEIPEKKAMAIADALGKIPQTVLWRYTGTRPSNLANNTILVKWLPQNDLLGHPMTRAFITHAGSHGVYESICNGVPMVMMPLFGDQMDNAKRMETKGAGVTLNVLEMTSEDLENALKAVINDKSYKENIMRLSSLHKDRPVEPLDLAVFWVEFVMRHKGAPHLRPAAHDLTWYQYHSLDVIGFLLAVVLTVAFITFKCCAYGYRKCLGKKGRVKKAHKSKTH

[4] = target: T3, UGT1A9 (Homo sapiens, UniProt O60656); test: Glucuronidation of isobavachin by recombinant UGT1A9, enzyme kinetics; assay type: in vitro ADME; conditions: formation of G1, substrate inhibition model
T3 sequence (O60656 26-530): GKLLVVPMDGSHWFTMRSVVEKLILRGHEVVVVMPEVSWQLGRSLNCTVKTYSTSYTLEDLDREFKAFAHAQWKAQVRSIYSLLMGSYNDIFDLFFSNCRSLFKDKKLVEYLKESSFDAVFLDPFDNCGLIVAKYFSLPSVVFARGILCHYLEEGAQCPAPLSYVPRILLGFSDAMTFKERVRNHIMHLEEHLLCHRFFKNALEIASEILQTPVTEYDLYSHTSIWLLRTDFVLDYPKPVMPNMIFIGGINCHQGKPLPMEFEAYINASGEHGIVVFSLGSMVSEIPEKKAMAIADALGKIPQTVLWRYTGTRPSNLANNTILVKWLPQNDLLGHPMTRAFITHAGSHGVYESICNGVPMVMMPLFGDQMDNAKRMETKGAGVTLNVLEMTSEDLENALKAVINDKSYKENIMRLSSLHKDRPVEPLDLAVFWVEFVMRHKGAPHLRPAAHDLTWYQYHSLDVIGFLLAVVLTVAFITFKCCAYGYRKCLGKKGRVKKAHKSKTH

[5] = target: CYP2E1 (Homo sapiens, UniProt P05181); test: Inhibition of CYP2E1; assay type: in vitro ADME; conditions: isobavachin 1, 10, 100 μM; substrate chlorzoxazone (200 μM)
Procedure, shortened: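 Recombinant human CYPs (CYP1A2 and 3A4 at 0.05 mg/ml; CYP2C8 and 2E1 at 0.1 mg/ml) with probe substrate in Tris-HCl 50 mM pH 7.4, MgCl2 5 mM and NADPH 1 mM at 37 °C for 60 min. Run without (control) or with test compound at 1, 10 or 100 μM. Acetonitrile stop; metabolite by UHPLC-TQD-MS; activity versus control, triplicate.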

[6] = tested on: expressed CYP enzymes; test: Reaction phenotyping with expressed CYP enzymes; assay type: in vitro ADME, human; conditions: isobavachin at 10 μM (Figure S4A)
[7] = Glucuronidation of isobavachin by MLM, enzyme kinetics; assay type: in vitro ADME, mice

Chain of CYP2C19 (P33261 whole entry): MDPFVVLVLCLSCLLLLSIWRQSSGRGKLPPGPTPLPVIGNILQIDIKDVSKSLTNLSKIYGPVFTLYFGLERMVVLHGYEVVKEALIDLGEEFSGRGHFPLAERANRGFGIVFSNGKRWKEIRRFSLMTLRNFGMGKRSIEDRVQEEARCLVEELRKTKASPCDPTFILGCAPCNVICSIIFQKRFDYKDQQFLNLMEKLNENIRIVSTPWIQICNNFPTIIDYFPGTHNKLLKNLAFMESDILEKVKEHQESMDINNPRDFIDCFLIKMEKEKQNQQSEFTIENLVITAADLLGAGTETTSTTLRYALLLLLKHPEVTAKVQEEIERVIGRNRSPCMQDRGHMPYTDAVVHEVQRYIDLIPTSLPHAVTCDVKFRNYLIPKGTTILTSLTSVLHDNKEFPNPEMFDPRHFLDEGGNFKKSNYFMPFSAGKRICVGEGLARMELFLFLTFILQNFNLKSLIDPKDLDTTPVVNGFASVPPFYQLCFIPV
Chain of CYP2E1 (P05181 whole entry): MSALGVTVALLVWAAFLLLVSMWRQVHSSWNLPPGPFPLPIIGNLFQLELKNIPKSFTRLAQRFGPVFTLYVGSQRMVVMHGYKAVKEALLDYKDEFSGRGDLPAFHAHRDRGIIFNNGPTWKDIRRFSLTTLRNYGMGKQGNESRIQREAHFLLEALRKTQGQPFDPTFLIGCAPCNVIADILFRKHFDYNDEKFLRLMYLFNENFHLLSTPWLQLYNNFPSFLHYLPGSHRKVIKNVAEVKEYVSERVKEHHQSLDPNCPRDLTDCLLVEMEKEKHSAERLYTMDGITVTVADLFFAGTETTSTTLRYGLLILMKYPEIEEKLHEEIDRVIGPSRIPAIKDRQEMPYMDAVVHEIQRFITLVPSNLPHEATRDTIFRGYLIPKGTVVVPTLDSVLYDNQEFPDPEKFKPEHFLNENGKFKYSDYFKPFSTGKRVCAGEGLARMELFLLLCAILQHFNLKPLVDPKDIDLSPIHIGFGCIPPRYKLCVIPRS

SMILES: CC(C)=CCc1c(O)ccc2c1O[C@H](c1ccc(O)cc1)CC2=O [isobavachin]
- CLint (CLmax) [1]: 30.59 ± 3.28 μl/min per mg
- Vmax [1]: 81.29 ± 2.05 pmol/min per mg
- IC50 [2]: 270 ± 70 nM
- residual activities ([2]; 10 μM isobavachin): 0 % of the negative control
- Ki ([2]; substrate mephenytoin, competitive model (selected, smallest AIC and SC)): 1550 nM
- Ki ([2]; substrate mephenytoin, mixed-type model (not selected)): 1550 ± 530 nM
- Ki ([2]; substrate mephenytoin, non-competitive model (not selected)): 3340 ± 490 nM
- Inhibition type ([2]; based on the smallest AIC and SC values): competitive inhibition
- α ([2]; substrate mephenytoin, mixed-type model): >>1
- Ki ([3]; formation of G1): 21970 ± 5840 nM
- Ki ([3]; formation of G2): 12710 ± 2600 nM
- Ki ([4]; substrate inhibition constant): 38390 ± 8880 nM
- CLint (CLmax) [4]: 202.62 ± 48.80 μl/min per mg
- Vmax [4]: 3167.00 ± 426.4 pmol/min per mg
- inhibitory effects [5]: negligible or weak
- CYP isozymes participating in oxidation [6]: CYP1A1, 1A2, 1B1, 2C8, 2C9, 2C19 and 2D6 all participated in the oxidation
- CLint (CLmax) ([7]; formation of G1, Michaelis–Menten model): 144.94 ± 11.20 μl/min per mg
- CLint (CLmax) ([7]; formation of G2, substrate inhibition model): 29.60 ± 9.00 μl/min per mg
